Common to all, as to assay type: functional
In one assay the test system is Plasmodium falciparum. Description: Antimalarial activity against chloroquine-sensitive Plasmodium falciparum 3D7 after 72 hrs by SYBR Green-1 staining based fluorescence assay. To be noted: 3D7, 72 h.
Another assay relates to Pseudomonas aeruginosa. Description: Antibacterial activity against Pseudomonas aeruginosa ATCC BAA-427 by broth microdilution method. The method in brief:
(§1)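 Bacteria were tested by the NCCLS method in Mueller Hinton broth, with gentamicin and norfloxacin as reference drugs.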

Assay [1] has as its system Staphylococcus aureus. The assay can be described thus: Antibacterial activity against Staphylococcus aureus ATCC 29213 by broth microdilution method. Background: Dilution methods test growth across graded concentrations, often in twofold steps.
The subject of the next assay is Candida parapsilosis. Description: Anti-fungal activity against Candida parapsilosis ATCC 22019 after 48 hrs by broth microdilution method. To be noted: Lodderomyces parapsilosis, ATCC 22019, 48 h.
Assay [2] has as its system Staphylococcus aureus. The assay can be described thus: Antibacterial activity against Staphylococcus aureus ATCC 25923 by broth microdilution method.
The test system of the next assay is Escherichia coli. Description: Antibacterial activity against Escherichia coli ATCC 9637 by broth microdilution method. To be noted: W. In a few lines: as §1
The next assay concerns Sporothrix schenckii. The assay can be described thus: Anti-fungal activity against Sporothrix schenckii after 48 hrs by broth microdilution method.
Another assay has as its system Cryptococcus neoformans. Description: Anti-fungal activity against Cryptococcus neoformans after 48 hrs by broth microdilution method.
Another assay has as its system Klebsiella pneumoniae. Description: Antibacterial activity against Klebsiella pneumoniae ATCC 27736 by broth microdilution method. The method in brief:
as §1

The subject of a further assay is Aspergillus fumigatus. The assay can be described thus: Anti-fungal activity against Aspergillus fumigatus after 48 hrs by broth microdilution method.
The subject of assay [3] is Staphylococcus aureus. Description: Antibacterial activity against methicillin-resistant Staphylococcus aureus ATCC 700699 by broth microdilution method. To be noted: Mu50.
The test system of a further assay is Candida albicans. The assay can be described thus: Anti-fungal activity against Candida albicans after 48 hrs by broth microdilution method.
In assay [4] the test system is Trichophyton mentagrophytes. Description: Anti-fungal activity against Trichophyton mentagrophytes after 48 hrs by broth microdilution method.

The structures appear in SMILES notation. pIC50: −log10 of the molar value. Converted amounts (≈) assume the structure as drawn. Some results are limits rather than exact numbers.

The values that follow come from ChEMBL document CHEMBL3994637, “Broad spectrum anti-infective properties of benzisothiazolones and the parallels in their anti-bacterial and anti-fungal effects” (Bioorg Med Chem Lett, 2017).

What is called pIC50 is the IC50 on a negative log10 scale, so that one unit is a factor of ten. One may read the IC50 as the point on the concentration scale where inhibition reaches its midpoint. A lower IC50 goes with inhibition by little substance. The term MIC denotes the smallest concentration in the dilution series that meets the test's criterion for growth inhibition. Low readings indicate greater potency, high ones weaker potency. With `O=c1c2ccccc2sn1C1CCCCC1n1sc2ccccc2c1=O` (stereo not given), in the assay on Plasmodium falciparum, the pIC50 was < 5.70. In addition, the IC50 in the assay on Pseudomonas aeruginosa was > 50 µg/mL; in the assay with Staphylococcus aureus [1], 2.5 µg/mL (≈ 6.54 µM); in the assay on Candida parapsilosis, > 50 µg/mL; in the assay on Staphylococcus aureus [2], 3.2 µg/mL (≈ 8.37 µM); in the assay on Escherichia coli, > 50 µg/mL; with Sporothrix schenckii, > 50 µg/mL. Besides, the IC50 in the assay with Cryptococcus neoformans is > 50 µg/mL; with Klebsiella pneumoniae, > 50 µg/mL; in the assay with Aspergillus fumigatus, > 50 µg/mL; with Staphylococcus aureus [3], 1.4 µg/mL (≈ 3.66 µM); in the assay on Candida albicans, > 50 µg/mL; in assay [4], > 50 µg/mL. The MIC in the assay with Pseudomonas aeruginosa was > 50 µg/mL; in the assay on Staphylococcus aureus [1], 3.7 µg/mL (≈ 9.67 µM); against Candida parapsilosis, > 50 µg/mL; in the assay on Staphylococcus aureus [2] it was 3.4 µg/mL (≈ 8.89 µM); against Escherichia coli, > 50 µg/mL; against Sporothrix schenckii, > 50 µg/mL. Besides, the MIC against Cryptococcus neoformans was > 50 µg/mL; against Klebsiella pneumoniae, > 50 µg/mL; against Aspergillus fumigatus it was > 50 µg/mL; with Staphylococcus aureus [3], 2.3 µg/mL (≈ 6.01 µM); with Candida albicans, > 50 µg/mL; in [4] it was > 50 µg/mL.

On to `O=c1c2ccccc2sn1Cc1ccc2c(c1)OCO2`, for which, in the assay on Plasmodium falciparum, the pIC50 is < 5.70. The IC50 with Pseudomonas aeruginosa was > 50 µg/mL; in the assay on Staphylococcus aureus [1], 1.9 µg/mL (≈ 6.66 µM); in the assay on Staphylococcus aureus [2], 2.2 µg/mL (≈ 7.71 µM); with Escherichia coli it was > 50 µg/mL; in the assay with Sporothrix schenckii, 0.3 µg/mL (≈ 1.05 µM); with Cryptococcus neoformans, 0.8 µg/mL (≈ 2.8 µM). In addition, the IC50 is > 50 µg/mL with Klebsiella pneumoniae, 1.5 µg/mL (≈ 5.26 µM) with Aspergillus fumigatus, 0.6 µg/mL (≈ 2.1 µM) in the assay on Staphylococcus aureus [3] and 0.56 µg/mL (≈ 1.96 µM) with Candida albicans. Moreover, the MIC against Pseudomonas aeruginosa is > 50 µg/mL; with Staphylococcus aureus [1], 2.5 µg/mL (≈ 8.76 µM); in the assay on Candida parapsilosis, > 50 µg/mL; in the assay on Staphylococcus aureus [2], 2.6 µg/mL (≈ 9.11 µM); against Escherichia coli it was > 50 µg/mL; in the assay on Sporothrix schenckii it was 0.5 µg/mL (≈ 1.75 µM). Besides, the MIC in the assay with Cryptococcus neoformans was 0.8 µg/mL (≈ 2.8 µM); in the assay with Klebsiella pneumoniae, > 50 µg/mL; in the assay with Aspergillus fumigatus, 1.7 µg/mL (≈ 5.96 µM); in the assay on Staphylococcus aureus [3], 1 µg/mL (≈ 3.5 µM); in the assay on Candida albicans it was 0.7 µg/mL (≈ 2.45 µM); in assay [4], 1.5 µg/mL (≈ 5.26 µM).

Consider `CC(C)Cn1sc2ccccc2c1=O`, for which the pIC50 in the assay on Plasmodium falciparum is < 5.70. The IC50 was > 50 µg/mL in the assay on Pseudomonas aeruginosa; 6.3 µg/mL (≈ 30.4 µM) with Staphylococcus aureus [1]; 1 µg/mL (≈ 4.82 µM) in the assay on Candida parapsilosis; 10.6 µg/mL (≈ 51.1 µM) in the assay with Staphylococcus aureus [2]; > 50 µg/mL in the assay with Escherichia coli; > 50 µg/mL with Klebsiella pneumoniae. Besides, the IC50 in the assay with Aspergillus fumigatus is 1.3 µg/mL (≈ 6.27 µM); with Staphylococcus aureus [3] it was 4.7 µg/mL (≈ 22.7 µM); in assay [4] it was > 50 µg/mL. For the same compound, the MIC is > 50 µg/mL in the assay on Pseudomonas aeruginosa; 9.8 µg/mL (≈ 47.3 µM) against Staphylococcus aureus [1]; 1.1 µg/mL (≈ 5.31 µM) against Candida parapsilosis; 15.4 µg/mL (≈ 74.3 µM) with Staphylococcus aureus [2]; > 50 µg/mL against Escherichia coli; 1.4 µg/mL (≈ 6.75 µM) in the assay with Sporothrix schenckii. Further, the MIC against Cryptococcus neoformans was 0.4 µg/mL (≈ 1.93 µM); in the assay on Klebsiella pneumoniae it was > 50 µg/mL; against Aspergillus fumigatus, 2.6 µg/mL (≈ 12.5 µM); against Staphylococcus aureus [3] it was 5.2 µg/mL (≈ 25.1 µM); with Candida albicans it was 0.6 µg/mL (≈ 2.89 µM); in assay [4] it was > 50 µg/mL.

Regarding `Nc1ccccc1-n1sc2ccccc2c1=O`, in the assay on Plasmodium falciparum, the pIC50 is < 5.70. For the same compound, the IC50 with Pseudomonas aeruginosa is > 50 µg/mL; in the assay on Staphylococcus aureus [1] it was > 50 µg/mL; in the assay on Candida parapsilosis, > 50 µg/mL; in the assay on Staphylococcus aureus [2] it was > 50 µg/mL; with Escherichia coli, > 50 µg/mL; with Sporothrix schenckii, 5.7 µg/mL (≈ 23.5 µM). The IC50 in the assay on Cryptococcus neoformans was 1.9 µg/mL (≈ 7.84 µM); in the assay on Klebsiella pneumoniae, > 50 µg/mL; in the assay with Staphylococcus aureus [3], > 50 µg/mL; in the assay with Candida albicans, 2.6 µg/mL (≈ 10.7 µM). The MIC in the assay on Pseudomonas aeruginosa is > 50 µg/mL; in the assay on Staphylococcus aureus [1], > 50 µg/mL; against Candida parapsilosis, > 50 µg/mL; in the assay on Staphylococcus aureus [2], > 50 µg/mL; against Escherichia coli, > 50 µg/mL; in the assay with Sporothrix schenckii, 11.7 µg/mL (≈ 48.3 µM). Further, the MIC in the assay with Cryptococcus neoformans is 2.3 µg/mL (≈ 9.49 µM); in the assay with Klebsiella pneumoniae, > 50 µg/mL; against Aspergillus fumigatus, 12.5 µg/mL (≈ 51.6 µM); against Staphylococcus aureus [3], > 50 µg/mL; against Candida albicans, 4.3 µg/mL (≈ 17.7 µM); in assay [4] it was 3.3 µg/mL (≈ 13.6 µM).

Consider `COC(=O)[C@H](C(C)C)n1sc2ccccc2c1=O`, for which the pIC50 in the assay with Plasmodium falciparum is < 5.70. Besides, the IC50 with Pseudomonas aeruginosa is > 50 µg/mL; with Staphylococcus aureus [1] it was 2.6 µg/mL (≈ 9.8 µM); in the assay on Candida parapsilosis it was 1.6 µg/mL (≈ 6.03 µM); in the assay on Staphylococcus aureus [2] it was 2.4 µg/mL (≈ 9.05 µM); in the assay on Escherichia coli, > 50 µg/mL; with Sporothrix schenckii it was 2.5 µg/mL (≈ 9.42 µM). Moreover, the concentration for half-maximal inhibition (IC50) in the assay on Cryptococcus neoformans is 2.5 µg/mL (≈ 9.42 µM); in the assay on Klebsiella pneumoniae it was > 50 µg/mL; in the assay with Staphylococcus aureus [3], 0.82 µg/mL (≈ 3.09 µM); in the assay on Candida albicans it was 1.2 µg/mL (≈ 4.52 µM); in [4] it was 1.7 µg/mL (≈ 6.41 µM). In addition, the MIC in the assay with Pseudomonas aeruginosa was > 50 µg/mL; against Staphylococcus aureus [1], 4.6 µg/mL (≈ 17.3 µM); against Candida parapsilosis, 3.1 µg/mL (≈ 11.7 µM); with Staphylococcus aureus [2], 2.9 µg/mL (≈ 10.9 µM); with Escherichia coli it was > 50 µg/mL; in the assay on Sporothrix schenckii it was 11.9 µg/mL (≈ 44.8 µM). Also, the MIC was 4.5 µg/mL (≈ 17 µM) against Cryptococcus neoformans; > 50 µg/mL against Klebsiella pneumoniae; 12.5 µg/mL (≈ 47.1 µM) against Aspergillus fumigatus; 0.97 µg/mL (≈ 3.66 µM) in the assay on Staphylococcus aureus [3]; 2.3 µg/mL (≈ 8.67 µM) with Candida albicans; 2.4 µg/mL (≈ 9.05 µM) in assay [4].

As for `O=c1c2ccccc2sn1-c1ccccc1-n1sc2ccccc2c1=O`, the pIC50 with Plasmodium falciparum was < 5.70. The IC50 with Pseudomonas aeruginosa is > 50 µg/mL; in the assay on Staphylococcus aureus [1] it was 6.3 µg/mL (≈ 16.7 µM); in the assay with Candida parapsilosis, 15.2 µg/mL (≈ 40.4 µM); with Staphylococcus aureus [2], 10 µg/mL (≈ 26.6 µM); in the assay with Escherichia coli, > 50 µg/mL; in the assay on Sporothrix schenckii, > 50 µg/mL. Also, the IC50 in the assay with Cryptococcus neoformans was 13.7 µg/mL (≈ 36.4 µM); in the assay with Klebsiella pneumoniae, > 50 µg/mL; in the assay with Aspergillus fumigatus, > 50 µg/mL; with Staphylococcus aureus [3], 4.7 µg/mL (≈ 12.5 µM); in the assay with Candida albicans, 14.2 µg/mL (≈ 37.7 µM); in [4], 12.5 µg/mL (≈ 33.2 µM). The minimum inhibitory concentration (MIC) against Pseudomonas aeruginosa is > 50 µg/mL; in the assay on Staphylococcus aureus [1], 6.5 µg/mL (≈ 17.3 µM); in the assay on Candida parapsilosis, 17.1 µg/mL (≈ 45.4 µM); in the assay with Staphylococcus aureus [2], 18 µg/mL (≈ 47.8 µM); in the assay on Escherichia coli, > 50 µg/mL; against Sporothrix schenckii it was > 50 µg/mL. Moreover, the MIC in the assay on Cryptococcus neoformans was 14.4 µg/mL (≈ 38.3 µM); with Klebsiella pneumoniae, > 50 µg/mL; with Aspergillus fumigatus it was > 50 µg/mL; against Staphylococcus aureus [3] it was 10.2 µg/mL (≈ 27.1 µM); against Candida albicans, 25 µg/mL (≈ 66.4 µM); in assay [4], 13.6 µg/mL (≈ 36.1 µM).

For `COC(=O)[C@H](C)n1sc2ccccc2c1=O`, the pIC50 with Plasmodium falciparum is < 5.70. Moreover, the IC50 in the assay on Pseudomonas aeruginosa is > 50 µg/mL; in the assay on Staphylococcus aureus [1], 6.4 µg/mL (≈ 27 µM); with Staphylococcus aureus [2], 2 µg/mL (≈ 8.43 µM); in the assay with Escherichia coli, > 50 µg/mL; in the assay on Sporothrix schenckii, 2.9 µg/mL (≈ 12.2 µM); in the assay with Cryptococcus neoformans, 1.4 µg/mL (≈ 5.9 µM). Besides, the IC50 in the assay with Klebsiella pneumoniae is > 50 µg/mL; in the assay on Staphylococcus aureus [3] it was 0.84 µg/mL (≈ 3.54 µM); in the assay on Candida albicans, 1.9 µg/mL (≈ 8.01 µM); in [4], 11.4 µg/mL (≈ 48 µM). Besides, the MIC is > 50 µg/mL in the assay with Pseudomonas aeruginosa; 8.4 µg/mL (≈ 35.4 µM) in the assay on Staphylococcus aureus [1]; 12.5 µg/mL (≈ 52.7 µM) in the assay on Candida parapsilosis; 3 µg/mL (≈ 12.6 µM) against Staphylococcus aureus [2]; > 50 µg/mL with Escherichia coli; 12.2 µg/mL (≈ 51.4 µM) against Sporothrix schenckii. For the same compound, the MIC in the assay on Cryptococcus neoformans is 2 µg/mL (≈ 8.43 µM); in the assay on Klebsiella pneumoniae, > 50 µg/mL; with Aspergillus fumigatus, 25 µg/mL (≈ 105 µM); with Staphylococcus aureus [3], 0.87 µg/mL (≈ 3.67 µM); in the assay on Candida albicans, 2.7 µg/mL (≈ 11.4 µM); in assay [4] it was 12 µg/mL (≈ 50.6 µM).
